These results are taken from ChEMBL document CHEMBL1135836, “Cyclodextrin-derived host molecules as reversal agents for the neuromuscular blocker rocuronium bromide: synthesis and structure-activity relationships” (J Med Chem, 2002).

As usually defined, the ED50 is the midpoint of the dose-response relation. As a reminder, the pEC50 is the negative decadic logarithm of the EC50, by convention in mol/L.

pEC50: −log10 of the molar value.

Assay type in all cases: functional
Assay [1] has as its system Cavia porcellus. The assay can be described thus: In vivo reversal activity versus ~90% block by rocuronium in guinea pig. Summed up: (§1)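 Male Dunkin-Hartley guinea pigs (600-900 g), anaesthetized ip with pentobarbitone 10 mg/kg plus urethane 1000 mg/kg, tracheotomized and ventilated. Continuous iv rocuronium infusion (~10 nmol kg-1 min-1) was raised to a steady 85-90% block. Increasing iv doses of agent were given cumulatively. ED50 = 50% recovery versus preblock twitch, by regression. Mean ± SEM of at least two experiments, or one.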

For assay [2], the system named is Cavia porcellus. The assay can be described thus: In vivo reversal activity versus ~90% block by rocuronium in guinea pig, expressed as % of maximum reversal at 8 umol/kg conc. Summed up: (§2)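 Male Dunkin-Hartley guinea pigs (600-900 g) anaesthetized ip with pentobarbitone 10 mg/kg plus urethane 1000 mg/kg, tracheotomized and artificially ventilated. Continuous iv rocuronium bromide infusion (~10 nmol kg-1 min-1) raised until steady-state twitch block of 85-90%. Increasing single iv doses of reversal agent given by a separate catheter. Max reversal is peak twitch recovery versus preblock height at highest dose tested; means ± SEM, n ≥ 2 or single experiment.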

For assay [3], the species on record is Mus musculus. The assay can be described thus: In vitro reversal activity versus ~90% block by rocuronium in isolated mouse hemidiaphragm, expressed as % of maximum reversal at 18 uM conc.
The species named for assay [4] is Mus musculus. The assay can be described thus: In vitro reversal activity versus ~90% block by rocuronium in isolated mouse hemidiaphragm, expressed as effective conc.
The species entered for assay [5] is Mus musculus. The assay can be described thus: In vitro reversal activity versus ~90% block by rocuronium in isolated mouse hemidiaphragm, expressed as % of maximum reversal at 7.2 uM conc.
Assay [6] concerns Cavia porcellus. The assay can be described thus: In vivo reversal activity versus ~90% block by rocuronium in guinea pig, expressed as % of maximum reversal at 2 umol/kg conc. Summed up:
as §2

Assay [7] concerns Cavia porcellus. The assay can be described thus: In vivo reversal activity versus ~90% block by rocuronium in guinea pig, expressed as % of maximum reversal at 16 umol/kg conc. Summed up: as §2
For assay [8], the species on record is Mus musculus. The assay can be described thus: In vitro reversal activity versus ~90% block by rocuronium in isolated mouse hemidiaphragm, expressed as % of maximum reversal at 360 uM conc.
Assay [9] has as its system Cavia porcellus. The assay can be described thus: In vivo reversal activity versus ~90% block by rocuronium in guinea pig, expressed as % of maximum reversal at 15 umol/kg conc. Summed up:
as §2

The subject of assay [10] is Cavia porcellus. The assay can be described thus: In vivo reversal activity versus ~90% block by rocuronium in guinea pig, expressed as % of maximum reversal at 31.8 umol/kg conc. Summed up: as §2
In assay [11] the test system is Cavia porcellus. The assay can be described thus: In vivo reversal activity versus ~90% block by rocuronium in guinea pig, expressed as % of maximum reversal at 0.3 umol/kg conc. Summed up:
as §1

Assay [12] is filed under the species Mus musculus. The assay can be described thus: In vitro reversal activity versus ~90% block by rocuronium in isolated mouse hemidiaphragm, expressed as % of maximum reversal at 5.4 uM conc.
Assay [13] is filed under the species Mus musculus. The assay can be described thus: In vitro reversal activity versus ~90% block by rocuronium in isolated mouse hemidiaphragm, expressed as % of maximum reversal at 3.6 uM conc.
The test system of assay [14] is Cavia porcellus. The assay can be described thus: In vivo reversal activity versus ~90% block by rocuronium in guinea pig, expressed as % of maximum reversal at 1.6 umol/kg conc. Summed up: as §1

In the case of `CC(CSCC1O[C@@H]2O[C@@H]3C(CSCC(C)C(=O)[O-])O[C@H](O[C@@H]4C(CSCC(C)C(=O)[O-])O[C@H](O[C@@H]5C(CSCC(C)C(=O)[O-])O[C@H](O[C@@H]6C(CSCC(C)C(=O)[O-])O[C@H](O[C@@H]7C(CSCC(C)C(=O)[O-])O[C@H](O[C@@H]8C(CSCC(C)C(=O)[O-])O[C@H](O[C@@H]9C(CSCC(C)C(=O)[O-])O[C@H](O[C@H]1C(O)C2O)C(O)C9O)C(O)C8O)C(O)C7O)C(O)C6O)C(O)C5O)C(O)C4O)C(O)C3O)C(=O)[O-].[Na+].[Na+].[Na+].[Na+].[Na+].[Na+].[Na+].[Na+]` (stereo not given in full), the ED50 with Cavia porcellus [1] worked out at 0.73 µmol/kg. Besides, the Max reversal in the assay on Cavia porcellus [2] turned out to be 97.8%; in the assay listed under Mus musculus [3] it was 77.5%. In addition, the negative-log EC50 (pEC50) in the assay filed under Mus musculus [4] was 5.02.

With `O=C([O-])Cc1cccc(SCC2O[C@@H]3O[C@@H]4C(CSc5cccc(CC(=O)[O-])c5)O[C@H](O[C@@H]5C(CSc6cccc(CC(=O)[O-])c6)O[C@H](O[C@@H]6C(CSc7cccc(CC(=O)[O-])c7)O[C@H](O[C@@H]7C(CSc8cccc(CC(=O)[O-])c8)O[C@H](O[C@@H]8C(CSc9cccc(CC(=O)[O-])c9)O[C@H](O[C@@H]9C(CSc%10cccc(CC(=O)[O-])c%10)O[C@H](O[C@@H]%10C(CSc%11cccc(CC(=O)[O-])c%11)O[C@H](O[C@H]2C(O)C3O)C(O)C%10O)C(O)C9O)C(O)C8O)C(O)C7O)C(O)C6O)C(O)C5O)C(O)C4O)c1.[Na+].[Na+].[Na+].[Na+].[Na+].[Na+].[Na+].[Na+]` (stereo not given in full), in the assay on Cavia porcellus [1], the ED50 came to 0.53 µmol/kg. The Max reversal in the assay listed under Mus musculus [5] was 99.1%; in the assay on Cavia porcellus [6] it was 104.6%. In addition, the pEC50 in the assay listed under Mus musculus [4] is 5.77.

`O=C([O-])CCSCC1O[C@@H]2O[C@@H]3C(CSCCC(=O)[O-])O[C@H](O[C@@H]4C(CSCCC(=O)[O-])O[C@H](O[C@@H]5C(CSCCC(=O)[O-])O[C@H](O[C@@H]6C(CSCCC(=O)[O-])O[C@H](O[C@@H]7C(CSCCC(=O)[O-])O[C@H](O[C@H]1C(O)C2O)C(O)C7O)C(O)C6O)C(O)C5O)C(O)C4O)C(O)C3O.[Na+].[Na+].[Na+].[Na+].[Na+].[Na+]` (stereo not given in full): the 50% effective dose (ED50) with Cavia porcellus [1] was > 16 µmol/kg. Also, the Max reversal with Cavia porcellus [7] is on record as 3.2%; in the assay listed under Mus musculus [8], 0%. Besides, the negative-log EC50 (pEC50) in the assay listed under Mus musculus [4] was < 3.44.

With `CC(C)(CSCC1O[C@@H]2O[C@@H]3C(CSCC(C)(C)C(=O)[O-])O[C@H](O[C@@H]4C(CSCC(C)(C)C(=O)[O-])O[C@H](O[C@@H]5C(CSCC(C)(C)C(=O)[O-])O[C@H](O[C@@H]6C(CSCC(C)(C)C(=O)[O-])O[C@H](O[C@@H]7C(CSCC(C)(C)C(=O)[O-])O[C@H](O[C@@H]8C(CSCC(C)(C)C(=O)[O-])O[C@H](O[C@@H]9C(CSCC(C)(C)C(=O)[O-])O[C@H](O[C@H]1C(O)C2O)C(O)C9O)C(O)C8O)C(O)C7O)C(O)C6O)C(O)C5O)C(O)C4O)C(O)C3O)C(=O)[O-].[Na+].[Na+].[Na+].[Na+].[Na+].[Na+].[Na+].[Na+]` (stereo not given in full), the ED50 in the assay with Cavia porcellus [1] worked out at 1.32 µmol/kg. Besides, the Max reversal with Cavia porcellus [9] is 98.8%; in the assay listed under Mus musculus [3], 47.6%. The pEC50 in the assay listed under Mus musculus [4] is 4.69.

For the compound `O=C([O-])CCc1ccc(SCC2O[C@@H]3O[C@@H]4C(CO)O[C@H](O[C@@H]5C(CO)O[C@H](O[C@@H]6C(CO)O[C@H](O[C@@H]7C(CO)O[C@H](O[C@@H]8C(CO)O[C@H](O[C@@H]9C(CO)O[C@H](O[C@@H]%10C(CO)O[C@H](O[C@H]2C(O)C3O)C(O)C%10O)C(O)C9O)C(O)C8O)C(O)C7O)C(O)C6O)C(O)C5O)C(O)C4O)cc1.[Na+]` (stereo not given in full), in the assay on Cavia porcellus [1], the median effective dose (ED50) was 3.33 µmol/kg. In addition, the Max reversal with Cavia porcellus [10] was 93.8%; in the assay listed under Mus musculus [3], 36.2%. Also, in the assay listed under Mus musculus [4], the pEC50 is 4.48.

For the compound `O=C([O-])CCc1cccc(SCC2O[C@@H]3O[C@@H]4C(CO)O[C@H](O[C@@H]5C(CO)O[C@H](O[C@@H]6C(CO)O[C@H](O[C@@H]7C(CO)O[C@H](O[C@@H]8C(CO)O[C@H](O[C@@H]9C(CO)O[C@H](O[C@@H]%10C(CO)O[C@H](O[C@H]2C(O)C3O)C(O)C%10O)C(O)C9O)C(O)C8O)C(O)C7O)C(O)C6O)C(O)C5O)C(O)C4O)c1.[Na+]` (stereo not given in full), the ED50 in the assay on Cavia porcellus [1] was found to be 12.6 µmol/kg. For the same compound, the Max reversal with Cavia porcellus [9] stood at 55.8%; in the assay filed under Mus musculus [3] it was 3.9%. The negative logarithm of the EC50 (pEC50) in the assay listed under Mus musculus [4] was < 4.74.

Turning to `OCCSCC1O[C@@H]2O[C@@H]3C(CSCCO)O[C@H](O[C@@H]4C(CSCCO)O[C@H](O[C@@H]5C(CSCCO)O[C@H](O[C@@H]6C(CSCCO)O[C@H](O[C@@H]7C(CSCCO)O[C@H](O[C@@H]8C(CSCCO)O[C@H](O[C@@H]9C(CSCCO)O[C@H](O[C@H]1C(O)C2O)C(O)C9O)C(O)C8O)C(O)C7O)C(O)C6O)C(O)C5O)C(O)C4O)C(O)C3O` (stereo not given in full), the ED50 with Cavia porcellus [1] was determined as 0.21 µmol/kg. Further, the Max reversal in the assay listed under Mus musculus [5] amounted to 86.4%; with Cavia porcellus [6], 95.8%. In the assay listed under Mus musculus [4], the pEC50 is 5.40.

On to `O=C([O-])CCCCSCC1O[C@@H]2O[C@@H]3C(CSCCCCC(=O)[O-])O[C@H](O[C@@H]4C(CSCCCCC(=O)[O-])O[C@H](O[C@@H]5C(CSCCCCC(=O)[O-])O[C@H](O[C@@H]6C(CSCCCCC(=O)[O-])O[C@H](O[C@@H]7C(CSCCCCC(=O)[O-])O[C@H](O[C@@H]8C(CSCCCCC(=O)[O-])O[C@H](O[C@@H]9C(CSCCCCC(=O)[O-])O[C@H](O[C@H]1C(O)C2O)C(O)C9O)C(O)C8O)C(O)C7O)C(O)C6O)C(O)C5O)C(O)C4O)C(O)C3O.[Na+].[Na+].[Na+].[Na+].[Na+].[Na+].[Na+].[Na+]` (stereo not given in full), for which the ED50 in the assay with Cavia porcellus [1] is 0.07 µmol/kg. Besides, the results for the Max reversal with Cavia porcellus [11] and in the assay listed under Mus musculus [12] were 99% and 98.9%, respectively. Moreover, the pEC50 in the assay listed under Mus musculus [4] was 5.74.

`O=C([O-])CCCSCC1O[C@@H]2O[C@@H]3C(CSCCCC(=O)[O-])O[C@H](O[C@@H]4C(CSCCCC(=O)[O-])O[C@H](O[C@@H]5C(CSCCCC(=O)[O-])O[C@H](O[C@@H]6C(CSCCCC(=O)[O-])O[C@H](O[C@@H]7C(CSCCCC(=O)[O-])O[C@H](O[C@@H]8C(CSCCCC(=O)[O-])O[C@H](O[C@@H]9C(CSCCCC(=O)[O-])O[C@H](O[C@H]1C(O)C2O)C(O)C9O)C(O)C8O)C(O)C7O)C(O)C6O)C(O)C5O)C(O)C4O)C(O)C3O.[Na+].[Na+].[Na+].[Na+].[Na+].[Na+].[Na+].[Na+]` (stereo not given in full): the 50% effective dose (ED50) with Cavia porcellus [1] came to 0.06 µmol/kg. The Max reversal was determined as 93.4% with Cavia porcellus [11] and 98.5% in the assay listed under Mus musculus [13]. The pEC50 in the assay filed under Mus musculus [4] was 5.85.

On to `O=C([O-])c1ccccc1C(=O)NCCCSCC1O[C@@H]2O[C@@H]3C(CSCCCNC(=O)c4ccccc4C(=O)[O-])O[C@H](O[C@@H]4C(CSCCCNC(=O)c5ccccc5C(=O)[O-])O[C@H](O[C@@H]5C(CSCCCNC(=O)c6ccccc6C(=O)[O-])O[C@H](O[C@@H]6C(CSCCCNC(=O)c7ccccc7C(=O)[O-])O[C@H](O[C@@H]7C(CSCCCNC(=O)c8ccccc8C(=O)[O-])O[C@H](O[C@@H]8C(CSCCCNC(=O)c9ccccc9C(=O)[O-])O[C@H](O[C@@H]9C(CSCCCNC(=O)c%10ccccc%10C(=O)[O-])O[C@H](O[C@H]1C(O)C2O)C(O)C9O)C(O)C8O)C(O)C7O)C(O)C6O)C(O)C5O)C(O)C4O)C(O)C3O.[Na+].[Na+].[Na+].[Na+].[Na+].[Na+].[Na+].[Na+]` (stereo not given in full), for which the ED50 in the assay with Cavia porcellus [1] was 0.27 µmol/kg. The values for the Max reversal with Cavia porcellus [14] and in the assay listed under Mus musculus [5] were 83% and 90.7%, respectively. Moreover, the pEC50 in the assay filed under Mus musculus [4] was 7.00.
